Experimental data as given in ChEMBL document CHEMBL2034888, “Synthesis, anticonvulsant activity, and neuropathic pain-attenuating activity of N-benzyl 2-amino-2-(hetero)aromatic acetamides” (Bioorg Med Chem, 2012).

Experiments:
[1] = Neurotoxicity in ip dosed albino CF-1 mouse by rotorod test; type: toxicity, organism-based; conditions: in vivo
Mus musculus [2] = assay: Anticonvulsant activity in ip dosed albino CF-1 mouse assessed as protection against maximal electroshock-induced seizure; type: functional; conditions: albino CF-1, ip
Mus musculus [3] = assay: Antinociceptive activity in NMRI mouse neuropathic pain model assessed as protection against formalin-induced nociceptive behaviour at 90 mg/kg, ip after 30 mins; type: functional; conditions: route intraperitoneal
How it was run: (§1)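 Formalin test in adult male NMRI mice used as a prescreen for pain attenuation, 30 min after ip administration. ED50 in mg/kg was derived where possible. Otherwise the percent protected after a single stated dose was reported.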

Mus musculus [4] = assay: Anticonvulsant activity in ip dosed NMRI mouse assessed as protection against maximal electroshock-induced seizure after 30 mins postdose; type: functional; conditions: 0.5 h; for minimal effective dose: read-out: MED
How it was run: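 Adult male NMRI mice given compound intraperitoneally; maximal electroshock seizure test run 30 min after dosing. Where a dose–response was run, ED50 in mg/kg was derived. Otherwise a minimal active dose was reported, or the percentage of mice protected at a single dose.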

Mus musculus [5] = assay: Toxicity in ip dosed NMRI mouse assessed as tremors at 90 mg/kg, ip after 30 mins; type: organism-based; set-up: dose 90 mg/kg, route intraperitoneal; conditions: in vivo, 0.5 h
How it was run: (§2)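 Adult male NMRI mice were dosed ip. Whole-animal pharmacological observation was made at the stated mg/kg dose, recording tremors, convulsions, writhing, impaired gait or mortality. Timing was 30 min post-dose.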

Mus musculus [6] = assay: Anticonvulsant activity in ip dosed NMRI mouse assessed as protection against 6 Hz psychomotor seizure after 30 mins; type: functional; conditions: 0.5 h
How it was run: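 Adult male NMRI mice dosed ip. Psychomotor seizures were induced by 6 Hz stimulation at 44 mA, 30 min after administration. ED50 in mg/kg was derived where determinable, otherwise a minimal active dose was reported.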

Mus musculus [7] = assay: Protective index, ratio of TD50 for NMRI mouse to ED50 for anticonvulsant activity in ip dosed NMRI mouse by maximal electroshock seizure test; type: functional
[8] = Neurotoxicity in ip dosed NMRI mouse after 30 mins by rotorod test; type: toxicity, organism-based; conditions: in vivo
How it was run: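 Neurological impairment was scored by rotorod in adult male NMRI mice 30 min after ip dosing. TD50 in mg/kg was derived where possible, otherwise the maximal tolerated dose was given.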

Mus musculus [9] = assay: Protective index, ratio of TD50 for NMRI mouse to ED50 for antinociceptive activity in ip dosed NMRI mouse neuropathic pain model; type: functional
Mus musculus [10] = assay: Toxicity in ip dosed NMRI mouse assessed as convulsions at 160 mg/kg, ip after 30 mins; type: organism-based; set-up: dose 160 mg/kg, route intraperitoneal; conditions: in vivo, 0.5 h; how it was run: as §2
Mus musculus [11] = assay: Antinociceptive activity in ip dosed NMRI mouse neuropathic pain model assessed as protection against formalin-induced nociceptive behaviour after 30 mins; type: functional; conditions: 0.5 h; how it was run: as §1
Mus musculus [12] = assay: Toxicity in ip dosed NMRI mouse assessed as convulsions at 77 mg/kg, ip after 30 mins; type: organism-based; set-up: dose 77 mg/kg, route intraperitoneal; conditions: in vivo, 0.5 h; how it was run: as §2
Mus musculus [13] = assay: Antinociceptive activity in NMRI mouse neuropathic pain model assessed as protection against formalin-induced nociceptive behaviour at 24 mg/kg, ip after 30 mins; type: functional; conditions: route intraperitoneal; how it was run: as §1
Mus musculus [14] = assay: Toxicity in ip dosed NMRI mouse assessed as mortality at 140 mg/kg, ip after 30 mins; type: organism-based; set-up: dose 140 mg/kg, route intraperitoneal; conditions: in vivo, 0.5 h
How it was run: (§3)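 Adult male NMRI mice dosed intraperitoneally. Whole-animal pharmacological observation at the listed mg/kg dose, with convulsions and mortality recorded as signs. This was done alongside MES, 6 Hz (44 mA) psychomotor seizure, formalin and rotorod testing, which were read 30 min after ip dosing.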

[15] = Ratio of drug level in brain to plasma in mouse; type: ADME, organism-based; conditions: brain and plasma, read-out: BPR
Mus musculus [16] = assay: Toxicity in ip dosed NMRI mouse assessed as convulsions at 105 mg/kg, ip after 30 mins; type: organism-based; set-up: dose 105 mg/kg, route intraperitoneal; conditions: in vivo, 0.5 h; how it was run: as §3
Mus musculus [17] = assay: Toxicity in ip dosed NMRI mouse assessed as mortality at 105 mg/kg, ip after 30 mins; type: organism-based; set-up: dose 105 mg/kg, route intraperitoneal; conditions: in vivo, 0.5 h; how it was run: as §3
Mus musculus [18] = assay: Toxicity in ip dosed NMRI mouse assessed as writhings at 59 mg/kg, ip after 30 mins; type: organism-based; set-up: dose 59 mg/kg, route intraperitoneal; conditions: in vivo, 0.5 h; how it was run: as §2
Mus musculus [19] = assay: Toxicity in ip dosed NMRI mouse assessed as tremors at 59 mg/kg, ip after 30 mins; type: organism-based; set-up: dose 59 mg/kg, route intraperitoneal; conditions: in vivo, 0.5 h; how it was run: as §2
Mus musculus [20] = assay: Antinociceptive activity in NMRI mouse neuropathic pain model assessed as protection against formalin-induced nociceptive behaviour at 110 mg/kg, ip after 30 mins; type: functional; conditions: route intraperitoneal; how it was run: as §1
Mus musculus [21] = assay: Toxicity in ip dosed NMRI mouse assessed as convulsions at 110 mg/kg, ip after 30 mins; type: organism-based; set-up: dose 110 mg/kg, route intraperitoneal; conditions: in vivo, 0.5 h; how it was run: as §3
Mus musculus [22] = assay: Toxicity in ip dosed NMRI mouse assessed as mortality at 110 mg/kg, ip after 30 mins; type: organism-based; set-up: dose 110 mg/kg, route intraperitoneal; conditions: in vivo, 0.5 h; how it was run: as §3

CC(=O)NC(C(=O)NCc1ccccc1)c1cc2ccccc2o1 (racemic)
TD50 [1]: 100 mg/kg
ED50 (Mus musculus [2]): 100 mg/kg

CC(=O)NC(C(=O)NCc1ccccc1)c1ccc2ccccc2c1 (racemic)
TD50 [1]: > 300 mg/kg
ED50 (Mus musculus [2]): > 300 mg/kg

NC(C(=O)NCc1ccccc1)c1cc2ccccc2o1 (racemic)
Activity (Mus musculus [3]): 31%
ED50 (Mus musculus [4]): 90 mg/kg
Activity (Mus musculus [5]): Toxic
ED50 (Mus musculus [6]): > 120 mg/kg

NC(C(=O)NCc1ccccc1)c1cccs1 (racemic)
Ratio TD50/ED50 (Mus musculus [7]): <0.8
minimal effective dose (Mus musculus [4]): 68 mg/kg
MTD at 0.5 h [8]: 51 mg/kg
Ratio TD50/ED50 (Mus musculus [9]): <1.1
Activity (Mus musculus [10]): Toxic
ED50 (Mus musculus [6]): > 91 mg/kg
ED50 (Mus musculus [11]): 48 mg/kg

NC(C(=O)NCc1ccccc1)c1nccs1 (racemic)
Ratio TD50/ED50 (Mus musculus [7]): <2.1
ED50 (Mus musculus [4]): 67 mg/kg
MTD at 0.5 h [8]: 140 mg/kg
Ratio TD50/ED50 (Mus musculus [9]): <3.1
ED50 (Mus musculus [6]): > 140 mg/kg
ED50 (Mus musculus [11]): 45 mg/kg

NC(C(=O)NCc1ccccc1)c1cc2ccccc2s1 (racemic)
ED50 (Mus musculus [4]): 120 mg/kg
ED50 (Mus musculus [6]): > 170 mg/kg
ED50 (Mus musculus [11]): 66 mg/kg

NC(C(=O)NCc1ccccc1)c1ccccc1 (racemic)
Activity (Mus musculus [12]): Toxic
Ratio TD50/ED50 (Mus musculus [7]): >1.7
Activity (Mus musculus [13]): 37%
Activity (Mus musculus [14]): Toxic
ED50 (Mus musculus [4]): > 30 mg/kg
TD50 at 0.5 h [8]: 51 mg/kg
Ratio TD50/ED50 (Mus musculus [9]): >1.2
ED50 (Mus musculus [6]): > 43 mg/kg

NC(C(=O)NCc1ccccc1)c1ccccn1 (racemic)
Kp [15]: 2.7
minimal effective dose (Mus musculus [4]): 100 mg/kg
MTD at 0.5 h [8]: 180 mg/kg
ED50 (Mus musculus [6]): > 100 mg/kg
ED50 (Mus musculus [11]): 33 mg/kg

NC(C(=O)NCc1ccccc1)c1cccnc1 (racemic)
minimal effective dose (Mus musculus [4]): 120 mg/kg
ED50 (Mus musculus [6]): > 210 mg/kg
ED50 (Mus musculus [11]): 74 mg/kg

NC(C(=O)NCc1ccccc1)c1ccncc1 (racemic)
minimal effective dose (Mus musculus [4]): 210 mg/kg
ED50 (Mus musculus [6]): > 120 mg/kg
ED50 (Mus musculus [11]): 67 mg/kg

NC(C(=O)NCc1ccccc1)c1cnccn1 (racemic)
Ratio TD50/ED50 (Mus musculus [7]): >1.9
ED50 (Mus musculus [4]): 85 mg/kg
TD50 at 0.5 h [8]: > 160 mg/kg
Ratio TD50/ED50 (Mus musculus [9]): >1
minimal effective dose (Mus musculus [6]; read-out: MED): 28 mg/kg
ED50 (Mus musculus [11]): > 160 mg/kg

NC(C(=O)NCc1ccccc1)c1cccc2ccccc12 (racemic)
ED50 (Mus musculus [4]): > 69 mg/kg
Activity (Mus musculus [16]): Toxic
ED50 (Mus musculus [6]): > 59 mg/kg
ED50 (Mus musculus [11]): > 33 mg/kg
Activity (Mus musculus [17]): Toxic

NC(C(=O)NCc1ccccc1)c1nccc2ccccc12 (racemic)
ED50 (Mus musculus [4]): > 52 mg/kg
ED50 (Mus musculus [6]): > 93 mg/kg
ED50 (Mus musculus [11]): 29 mg/kg

NC(C(=O)NCc1ccccc1)c1ccc2ccccc2c1 (racemic)
Ratio TD50/ED50 (Mus musculus [7]): <2.4
ED50 (Mus musculus [4]): 45 mg/kg
TD50 at 0.5 h [8]: 110 mg/kg
Activity (Mus musculus [18]): Toxic
Activity (Mus musculus [19]): Toxic
ED50 (Mus musculus [6]): > 110 mg/kg
Activity (Mus musculus [20]): 100%
Activity (Mus musculus [21]): Toxic
ED50 (Mus musculus [11]): < 110 mg/kg
Activity (Mus musculus [22]): Toxic
